# Measured values taken from ChEMBL document CHEMBL1139365, “Inhibition of MDR1 activity in vitro by a novel class of diltiazem analogues: toward new candidates” (J Med Chem, 2009).
# Calls of active or inactive are those of the source. The rule behind the calls is not given here.
# Columns and labels:
# A2780 [1] = test: Antiproliferative activity against human A2780 cells after 3 days by MTT assay; format: functional, cell-based; details: for IC50: Homo sapiens, A2780, 72 h
# Outline: (§1)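 Cells plated 6–8 h in 96-well plates. Compound alone, in duplicate at ≥5 concentrations (3-fold serial dilutions, top 100 μM), with final DMSO […] after predilution in FCS. After 3 days, MTT 4 h at 37 °C, formazan dissolved in DMSO, A540. IC50 taken from single dose–response curves; 3–4 experiments. A2780/DX3 kept doxorubicin-free 2–3 days beforehand.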
# [2] = Antiproliferative activity against human A2780/DX3 cells after 3 days by MTT assay; format: functional, cell-based; details: for IC50: Homo sapiens, A2780/DX3, 72 h; outline: as §1
# A2780 ADR [3] = test: Reversal of P-gp 170-mediated multidrug resistance in human A2780/DX3 cells assessed as reduction in doxorubicin IC50 at IC5 pretreated for 6 hrs before doxorubicin administration measured after 3 days by MTT assay; format: cell-based; design: scale not given: the % may be the effect or the level left
# Outline: (§2)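 A2780/DX3 cells went into medium holding the modulator at its MTT-derived 0% or 5% growth-inhibition concentration. Doxorubicin (30–0.048 μM serial dilutions, modulator kept constant) was added 6 h later. MTT (2 mg/mL) was added after 3 days for 4 h at 37 °C, formazan dissolved in DMSO, A540 read. IC50 came from dose–response curves, repeated 4–6 times. % reduction is versus doxorubicin alone in the same experiment. Kruskal–Wallis/Mann–Whitney tests.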
# A2780 ADR [4] = test: Reversal of P-gp 170-mediated multidrug resistance in human A2780/DX3 cells assessed as reduction in doxorubicin IC50 at IC0 pretreated for 6 hrs before doxorubicin administration measured after 3 days by MTT assay; format: cell-based; design: scale not given: the % may be the effect or the level left; outline: as §2
# A2780 ADR [5] = test: Reversal of P-gp 170-mediated multidrug resistance in human A2780/DX3 cells assessed as increase in intracellular doxorubicin accumulation at 5 times IC5 pretreated for 2 hrs before doxorubicin administration measured after 2 hrs by flow cytometry; format: cell-based
# Outline: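 A2780/DX3 cells (kept in 0.1 μM doxorubicin, drug withdrawn 2–3 days before use) seeded in flasks, grown 24 h to 75–85% confluence. Modulator given at five times the 5%-growth-inhibition concentration for 2 h, then 10 μM doxorubicin for 2 h more. Cells trypsinized, fixed in 3.7% paraformaldehyde/2% sucrose in PBS. Flow cytometry, 488 nm excitation, 575 nm bandpass. Read-out is MFI, with % increase taken from the MFI ratio to doxorubicin alone.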
# [6] = Down regulation of P-gp 170 expression in human A2780/DX3 cells after 72 hrs by flow cytometry; format: functional, cell-based
# Outline: (§3)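 Cells exposed 72 h to compound at concentrations giving 5% or 0% growth inhibition. Then washed in PBS/2% FCS; 2.5 × 10^5 cells stained at 4 °C with anti-Pgp MM4.17 monoclonal, then FITC goat anti-mouse IgG, and analysed by flow cytometry.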
# A2780 [7] = test: Down regulation of P-gp 170 expression in human A2780 cells after 72 hrs by flow cytometry; format: functional, cell-based; outline: as §3
# A2780 [8] = test: Antiproliferative activity against human A2780 cells at 0.20 uM after 3 days by MTT assay; format: functional; details: A2780, 72 h
# [9] = Antiproliferative activity against human A2780/DX3 cells at 15.6 uM after 3 days by MTT assay; format: functional; details: A2780/DX3, 72 h
# A2780 [10] = test: Antiproliferative activity against human A2780 cells at 0.23 uM after 3 days by MTT assay; format: functional; details: A2780, 72 h
# [11] = Antiproliferative activity against human A2780/DX3 cells at 1.88 uM after 3 days by MTT assay; format: functional; details: A2780/DX3, 72 h
# A2780 [12] = test: Ratio of IC50 for human A2780/DX3 cells to IC50 for human A2780 cells assessed as mean resistance index; format: functional
# Outline: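 Doxorubicin alone tested by 3-day MTT assay in both lines (absorbance at 540 nm). IC50 from dose–response curves. Index is the mean IC50 in resistant cells divided by the mean IC50 in sensitive cells.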
# A2780 ADR [13] = test: Reversal of P-gp 170-mediated multidrug resistance in human A2780/DX3 cells assessed as increase in intracellular doxorubicin accumulation at 5 times IC5 pretreated for 2 hrs before doxorubicin administration measured after 2 hrs by epifluorescent microscopic analysis; format: cell-based
# Outline: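 A2780/DX3 cells on chamber slides at 75–85% confluence, pretreated 2 h with compound at five times the concentration giving 5% growth inhibition. Doxorubicin 10 μM then added for 2 h. Cells washed in cold PBS, fixed in 3.7% paraformaldehyde/2% sucrose, mounted and imaged by epifluorescence at 20X. Untreated and compound-only controls included.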
# A2780 [14] = test: Antiproliferative activity against human A2780 cells at 2.22 uM after 3 days by MTT assay; format: functional; details: A2780, 72 h
# [15] = Antiproliferative activity against human A2780/DX3 cells at 2.40 uM after 3 days by MTT assay; format: functional; details: A2780/DX3, 72 h
# A2780 [16] = test: Antiproliferative activity against human A2780 cells at 0.15 uM after 3 days by MTT assay; format: functional; details: A2780, 72 h
# [17] = Antiproliferative activity against human A2780/DX3 cells at 0.3 uM after 3 days by MTT assay; format: functional; details: A2780/DX3, 72 h
# A2780 [18] = test: Antiproliferative activity against human A2780 cells at 0.14 uM after 3 days by MTT assay; format: functional; details: A2780, 72 h
# [19] = Antiproliferative activity against human A2780/DX3 cells at 0.81 uM after 3 days by MTT assay; format: functional; details: A2780/DX3, 72 h
# A2780 [20] = test: Antiproliferative activity against human A2780 cells at 2.9 uM after 3 days by MTT assay; format: functional; details: A2780, 72 h
# [21] = Antiproliferative activity against human A2780/DX3 cells at 4.0 uM after 3 days by MTT assay; format: functional; details: A2780/DX3, 72 h
# A2780 [22] = test: Antiproliferative activity against human A2780 cells at 2.20 uM after 3 days by MTT assay; format: functional; details: A2780, 72 h
# A2780 [23] = test: Antiproliferative activity against human A2780 cells at 1.3 uM after 3 days by MTT assay; format: functional; details: A2780, 72 h
# [24] = Antiproliferative activity against human A2780/DX3 cells at 1.23 uM after 3 days by MTT assay; format: functional; details: A2780/DX3, 72 h
# A2780 [25] = test: Antiproliferative activity against human A2780 cells at 0.72 uM after 3 days by MTT assay; format: functional; details: A2780, 72 h
# [26] = Antiproliferative activity against human A2780/DX3 cells at 4.5 uM after 3 days by MTT assay; format: functional; details: A2780/DX3, 72 h
SMILES,IC5 (A2780 [1]) [µM],IC50 (A2780 [1]) [µM],IC5 [2] [µM],IC50 [2] [µM],Activity (A2780 ADR [3]) [%],Activity (A2780 ADR [4]) [%],Activity (A2780 ADR [5]) [%],Activity [6],Activity (A2780 [7]),further results
CCCCCOC1(c2ccc(Br)cc2)SC=C(C)n2c1noc2=O (stereo unspecified),2.6,108,41.8,> 100,-43,-31,52,inactive,inactive,inhibition at 0.2 µM (A2780 [8]): 0%; inhibition at 15.6 µM [9]: 0%
CCCCCCCCCCCCCCCCCCOC1(c2ccc(Br)cc2)SC=C(C)n2c1noc2=O (stereo unspecified),0.9,> 100,4.9,> 100,-22,-21,< 48,,,inhibition at 0.23 µM (A2780 [10]): 0%; inhibition at 1.88 µM [11]: 0%
COc1cccc2c1C(=O)c1c(O)c3c(c(O)c1C2=O)C[C@@](O)(C(=O)CO)C[C@@H]3O[C@H]1C[C@H](N)[C@H](O)[C@H](C)O1 [DOXORUBICIN],,0.02,,2.21,,,,,,Ratio IC50 (A2780 [12]): 93; Activity_index (A2780 ADR [13]): Active
CCCCCCCCCCCCCCCCCCOC1(c2ccc(Cl)cc2)SC=C(C)n2c1noc2=O (stereo unspecified),4.74,> 100,6.74,> 100,-20,-24,< 48,,,inhibition at 2.22 µM (A2780 [14]): 0%; inhibition at 2.4 µM [15]: 0%
CC/C=C/COC1(c2ccc(Cl)cc2)SC=C(C)n2c1noc2=O (stereo unspecified),1.26,55,2.5,88,-1,2,< 48,,,inhibition at 0.15 µM (A2780 [16]): 0%; inhibition at 0.3 µM [17]: 0%
O=c1onc2n1C=CSC2(O)c1ccc(Cl)cc1 (stereo unspecified),0.48,> 100,3.02,> 100,10,3,< 48,,,inhibition at 0.14 µM (A2780 [18]): 0%; inhibition at 0.81 µM [19]: 0%
CCCCCOC1(c2ccc(Cl)cc2)SC=C(C)n2c1noc2=O (stereo unspecified),7.8,> 100,19,> 100,-38,-39,248,inactive,inactive,inhibition at 2.9 µM (A2780 [20]): 0%; inhibition at 4 µM [21]: 0%
CC/C=C\COC1(c2ccc(Cl)cc2)SC=C(C)n2c1noc2=O (stereo unspecified),3.5,55,20.7,103,-47,-9,429,inactive,inactive,inhibition at 2.2 µM (A2780 [22]): 0%; inhibition at 2.4 µM [15]: 0%
CC/C=C/COC1(c2ccc(Br)cc2)SC=C(C)n2c1noc2=O (stereo unspecified),1.9,59,2.45,111,-23,-8,< 48,,,inhibition at 1.3 µM (A2780 [23]): 0%; inhibition at 1.23 µM [24]: 0%
CCCCCCCCCCCCCCCOC1(c2ccc(Cl)cc2)SC=C(C)n2c1noc2=O (stereo unspecified),2.1,> 100,14.6,> 100,-13,-14,< 48,,,inhibition at 0.72 µM (A2780 [25]): 0%; inhibition at 4.5 µM [26]: 0%
